According to ChEMBL document CHEMBL1157804, “beta-Resorcylic acid lactones from a Paecilomyces fungus” (J Nat Prod, 2010):

Columns and labels:
[1] = Cytotoxicity against african green monkey Vero cells at 55.56 uM after 72 hrs by MTT assay; format: cell-based; conditions: chlorocebus sabaeus, read-out: INH
[2] = Cytotoxicity against african green monkey Vero cells at 18.52 uM after 72 hrs by MTT assay; format: cell-based; conditions: chlorocebus sabaeus, read-out: INH
[3] = Cytotoxicity against african green monkey Vero cells at 166.67 uM after 72 hrs by MTT assay; format: cell-based; conditions: chlorocebus sabaeus, read-out: INH
[4] = Cytotoxicity against african green monkey Vero cells at 6.17 uM after 72 hrs by MTT assay; format: cell-based; conditions: chlorocebus sabaeus, read-out: INH
Plasmodium falciparum [5] = assay: Antiplasmodial activity against chloroquine-resistant Plasmodium falciparum Dd2 after 72 hrs by malaria SYBR Green I-based fluorescence assay; format: functional, organism-based; conditions: Dd2, 72 h
How it was run: (§1)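 Parasites kept continuously in O+ human erythrocytes with 10% human serum under 7% CO2/5% O2/88% N2. Test compounds from 100 mM DMSO stocks, serially diluted in culture medium, added in quadruplicate to asynchronous cultures at 0.2% parasitemia, 2% hematocrit. Incubated 72 h, 37 C. Lysis buffer with SYBR Green I added, 1 h 37 C dark. Fluorescence read at ex 497/em 520 nm. IC50 from nonlinear logistic dose-response regression.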

Plasmodium falciparum [6] = assay: Antiplasmodial activity against chloroquine-susceptible Plasmodium falciparum 3D7 after 72 hrs by malaria SYBR Green I-based fluorescence assay; format: functional, organism-based; conditions: 3D7, 72 h; how it was run: as §1

Compound	cytotoxicity at 72 h, 55.56 µM [1] [%]	cytotoxicity at 72 h, 18.52 µM [2] [%]	cytotoxicity at 72 h, 166.67 µM [3] [%]	cytotoxicity at 72 h, 6.17 µM [4] [%]	IC50 (Plasmodium falciparum [5]) [µM]	IC50 (Plasmodium falciparum [6]) [µM]
COc1cc(O)c2c(c1)[C@@H]1O[C@@H]1C[C@H](O)[C@H](O)[C@@H](O)/C=C/C[C@H](C)OC2=O [AIGIALOMYCIN B]	2.3	0	30.2	0	13.5	0.65
C[C@H]1C/C=C/[C@@H](O)[C@@H](O)CC/C=C/c2cc(O)cc(O)c2C(=O)O1 [AIGIALOMYCIN D]	30.2	12.5	56.3	3.4	10.5	3.1
COc1cc(O)c2c(c1)[C@@H](O)[C@H](C[C@H](O)[C@H](O)[C@@H](O)/C=C/C[C@H](C)O)OC2=O [AIGIALOMYCIN F]	20.3	15.6	43.2	2.3	> 50	0.0109
C[C@@H]1CC[C@H]2[C@@H](C)C(=O)O[C@@H]3O[C@@]4(C)CC[C@@H]1[C@]32OO4 [ARTEMISININ]	–	–	–	–	0.0135	0.0125
COc1cc(O)c2c(c1)[C@@H]1O[C@@H]1C[C@H](O)[C@H](O)[C@H](O)/C=C/C[C@H](C)OC2=O [PAECILOMYCIN A]	0	0	29.6	0	> 50	0.78
COc1cc(O)c2c(c1)[C@@H]1O[C@H]([C@H](O)/C=C/C[C@H](C)OC2=O)[C@@H](O)C[C@H]1O [PAECILOMYCIN B]	5.6	0	46.3	0	> 50	3.8
COc1cc(O)c2c(c1)[C@@H]([C@H](O)C[C@H](O)[C@H](O)[C@@H](O)/C=C/C[C@H](C)O)OC2=O [PAECILOMYCIN C]	–	–	–	–	> 50	> 50
COc1cc(O)c2c(c1)[C@@H]([C@H](O)C[C@H](O)[C@H](O)[C@H](O)/C=C/C[C@H](C)O)OC2=O [PAECILOMYCIN D]	–	–	–	–	> 50	> 50
COc1cc(O)c2c(c1)/C=C/C[C@H](O)[C@H](O)[C@@H](O)CCC[C@H](C)OC2=O [PAECILOMYCIN E]	23.5	3.4	50.2	0	8.8	0.02
COc1cc(O)c2c(c1)/C=C/C[C@H](O)[C@H](O)[C@H](O)CCC[C@H](C)OC2=O [PAECILOMYCIN F]	25.7	10.4	58.5	2.3	1.7	1.1
COc1cc(O)c2c(c1)/C=C/C[C@H](O)[C@H](O)[C@@H](O)/C=C/C[C@H](C)OC2=O [ZEAENOL]	–	–	–	–	> 50	> 50
